# From ChEMBL document CHEMBL1156678, “A new class of analgesic agents toward prostacyclin receptor inhibition: synthesis, biological studies and QSAR analysis of 1-hydroxyl-2-substituted phenyl-4,4,5,5-tetramethylimidazolines” (Eur J Med Chem, 2008)
# Legend:
# Mus musculus [1] = assay: Analgesic activity in ICR mouse assessed as pain threshold variation at 0.013 mmol/kg, ip after 30 mins by tail flick test relative to control; format: functional
# Method in brief: (§1)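 Male ICR mice (25 ± 2 g), kept on a 12/12 h light/dark cycle at 21 ± 2 °C for one day before use. Each received a single i.p. injection in 0.2 ml saline + 0.01 ml DMSO + 0.02 ml Tween-80. Vehicle-only mice served as controls. Basal tail-flick threshold was measured four times (BPT). Thresholds were then read every 30 min for 150 min. PTV = (post-dose threshold − BPT)/BPT. n = 10, x ± SD.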
# Mus musculus [2] = assay: Analgesic activity in ICR mouse assessed as pain threshold variation at 0.0013 mmol/kg, ip after 90 mins by tail flick test relative to control; format: functional; method in brief: as §1
# Mus musculus [3] = assay: Thrombotic toxicity in ICR mouse assessed as tail bleeding time at 1.3 mmol/kg, ip after 30 mins; format: organism-based; conditions: in vivo, 0.5 h
# Method in brief: (§2)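 Male ICR mice (25 ± 2 g) were kept one day on a 12/12 h light/dark cycle at 21 ± 2 °C. Each received a single i.p. dose of 1.30 mmol/kg in saline/DMSO/Tween-80 (0.2/0.01/0.02 ml), or the solvent only. The restrained mouse had 1 mm cut from the tail before dosing and at 5, 15, 30 and 60 min. Bleeding time (s) is reported as mean ± SD.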
# Mus musculus [4] = assay: Analgesic activity in ICR mouse assessed as pain threshold variation at 0.0013 mmol/kg, ip after 150 mins by tail flick test relative to control; format: functional; method in brief: as §1
# Mus musculus [5] = assay: Analgesic activity in ICR mouse assessed as pain threshold variation at 0.013 mmol/kg, ip after 150 mins by tail flick test relative to control; format: functional; method in brief: as §1
# Mus musculus [6] = assay: Analgesic activity in ICR mouse assessed as pain threshold variation at 0.013 mmol/kg, ip after 120 mins by tail flick test relative to control; format: functional; method in brief: as §1
# Mus musculus [7] = assay: Analgesic activity in ICR mouse assessed as pain threshold variation at 0.13 mmol/kg, ip after 120 mins by tail flick test; format: functional; method in brief: as §1
# Mus musculus [8] = assay: Thrombotic toxicity in ICR mouse assessed as tail bleeding time at 1.3 mmol/kg, ip after 5 mins; format: organism-based; conditions: in vivo; method in brief: as §2
# Mus musculus [9] = assay: Thrombotic toxicity in ICR mouse assessed as tail bleeding time at 1.3 mmol/kg, ip after 60 mins; format: organism-based; conditions: in vivo, 1 h; method in brief: as §2
# Mus musculus [10] = assay: Thrombotic toxicity in ICR mouse assessed as tail bleeding time at 1.3 mmol/kg, ip after 15 mins; format: organism-based; conditions: in vivo, 0.25 h; method in brief: as §2
# Mus musculus [11] = assay: Analgesic activity in ICR mouse assessed as pain threshold variation at 0.0013 mmol/kg, ip after 30 mins by tail flick test relative to control; format: functional; method in brief: as §1
# Mus musculus [12] = assay: Analgesic activity in ICR mouse assessed as pain threshold variation at 0.13 mmol/kg, ip after 150 mins by tail flick test; format: functional; method in brief: as §1
# Mus musculus [13] = assay: Analgesic activity in ICR mouse assessed as pain threshold variation at 0.0013 mmol/kg, ip after 120 mins by tail flick test relative to control; format: functional; method in brief: as §1
# Mus musculus [14] = assay: Analgesic activity in ICR mouse assessed as pain threshold variation at 0.13 mmol/kg, ip after 60 mins by tail flick test relative to control; format: functional; method in brief: as §1
# Mus musculus [15] = assay: Analgesic activity in ICR mouse assessed as pain threshold variation at 0.13 mmol/kg, ip after 90 mins by tail flick test relative to control; format: functional; method in brief: as §1
# Mus musculus [16] = assay: Analgesic activity in ICR mouse assessed as pain threshold variation at 0.013 mmol/kg, ip after 60 mins by tail flick test relative to control; format: functional; method in brief: as §1
# Mus musculus [17] = assay: Analgesic activity in ICR mouse assessed as pain threshold variation at 0.13 mmol/kg, ip after 30 mins by tail flick test relative to control; format: functional; method in brief: as §1
# Mus musculus [18] = assay: Analgesic activity in ICR mouse assessed as pain threshold variation at 0.013 mmol/kg, ip after 90 mins by tail flick test relative to control; format: functional; method in brief: as §1
# [19] = Cardiovascular toxicity in rat aorta assessed as inhibition of noradrenaline-induced vasoconstriction at 5 mM relative to control; format: tissue-based; conditions: isolated rat aorta
# Method in brief: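 Rat aortic strips were contracted with noradrenaline, washed, stabilized for 30 min, and contracted again. At peak contraction, compound was added (final 5 × 10^-3 M) or vehicle alone. The relaxant response was recorded as percentage inhibition of the contraction.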
# Mus musculus [20] = assay: Analgesic activity in ICR mouse assessed as pain threshold variation at 0.0013 mmol/kg, ip after 60 mins by tail flick test relative to control; format: functional; method in brief: as §1
SMILES,Activity (Mus musculus [1]) [%],Activity (Mus musculus [2]) [%],Activity (Mus musculus [3]) [s],Activity (Mus musculus [4]) [%],Activity (Mus musculus [5]) [%],Activity (Mus musculus [6]) [%],Activity (Mus musculus [7]) [%],Activity (Mus musculus [8]) [s],Activity (Mus musculus [9]) [s],Activity (Mus musculus [10]) [s],Activity (Mus musculus [11]) [%],Activity (Mus musculus [12]) [%],Activity (Mus musculus [13]) [%],Activity (Mus musculus [14]) [%],Activity (Mus musculus [15]) [%],Activity (Mus musculus [16]) [%],Activity (Mus musculus [17]) [%],Activity (Mus musculus [18]) [%],inhibition at 5000 µM [19] [%],Activity (Mus musculus [20]) [%]
CC1(C)N=C(c2ccc(Br)cc2)N(O)C1(C)C,19.33,34.49,118,26.57,47.7,52.98,75.77,118,120,119,11.32,70.19,31.87,89.78,75.18,68.89,29.02,53.75,18.4,43.9
CC1(C)N=C(c2ccccc2F)N(O)C1(C)C,45.44,36.96,119,47.03,69.89,56.97,75.97,117,119,117,27.64,90.94,37.8,72.72,73.25,53.11,66.15,54,22.7,36.02
CC1(C)N=C(c2ccc(Cl)cc2)N(O)C1(C)C,39.87,32.13,117,42.74,62.76,50,74.74,117,119,119,24.97,88.42,31.55,70.21,75.61,47.25,63.85,50.88,23.8,30.02
